# Reference: ChEMBL document CHEMBL1143109, “Discovery of novel orally active ureido NPY Y5 receptor antagonists” (Bioorg Med Chem Lett, 2008)
# pKi: −log10 of the molar value.
# Tested on: Rattus norvegicus
# Assay: Blockade of D-Trp[34]-NPY-induced food intake in po dosed rat
# Assay type: functional
# Conditions: not given
row,Compound,ED50 [mg/kg]
1,CN(C(=O)Nc1ccc(-c2cc(F)cc(F)c2)cc1)C1CCN(S(C)(=O)=O)CC1,0.4

# Molecular target: T1, Neuropeptide Y receptor type 5 (Rattus norvegicus) (UniProt Q63634)
# T1 sequence (whole entry): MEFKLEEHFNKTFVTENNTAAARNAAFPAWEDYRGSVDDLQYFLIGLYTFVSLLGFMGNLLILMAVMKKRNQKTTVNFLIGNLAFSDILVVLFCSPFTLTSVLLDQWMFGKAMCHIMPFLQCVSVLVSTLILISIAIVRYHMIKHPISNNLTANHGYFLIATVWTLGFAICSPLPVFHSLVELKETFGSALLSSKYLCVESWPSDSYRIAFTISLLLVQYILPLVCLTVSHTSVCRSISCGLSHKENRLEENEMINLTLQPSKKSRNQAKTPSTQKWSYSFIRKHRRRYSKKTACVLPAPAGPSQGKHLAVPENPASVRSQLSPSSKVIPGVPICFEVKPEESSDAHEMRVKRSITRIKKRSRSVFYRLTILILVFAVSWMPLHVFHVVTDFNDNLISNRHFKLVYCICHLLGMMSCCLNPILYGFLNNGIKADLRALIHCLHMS
# Assay: Antagonist activity at rat NPY Y5 receptor expressed in HEK293 cells assessed as inhibition of forskolin-stimulated cAMP production
# Assay type: functional, cell-based
# Conditions: not given
# Procedure, shortened: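 HEK293 cells expressing rat NPY Y5 receptor. Functional antagonism measured as the ability to overcome NPY inhibition of forskolin-stimulated cAMP production; reported as Kb.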
row,Compound,Kb [nM]
1,CN(C(=O)Nc1ccc(-c2cc(F)cc(F)c2)cc1)C1CCN(S(C)(=O)=O)CC1,0.4

# Molecular target: Neuropeptide Y receptor type 5 (Homo sapiens, UniProt Q15761)
# Sequence (Q15761 whole entry, looked up): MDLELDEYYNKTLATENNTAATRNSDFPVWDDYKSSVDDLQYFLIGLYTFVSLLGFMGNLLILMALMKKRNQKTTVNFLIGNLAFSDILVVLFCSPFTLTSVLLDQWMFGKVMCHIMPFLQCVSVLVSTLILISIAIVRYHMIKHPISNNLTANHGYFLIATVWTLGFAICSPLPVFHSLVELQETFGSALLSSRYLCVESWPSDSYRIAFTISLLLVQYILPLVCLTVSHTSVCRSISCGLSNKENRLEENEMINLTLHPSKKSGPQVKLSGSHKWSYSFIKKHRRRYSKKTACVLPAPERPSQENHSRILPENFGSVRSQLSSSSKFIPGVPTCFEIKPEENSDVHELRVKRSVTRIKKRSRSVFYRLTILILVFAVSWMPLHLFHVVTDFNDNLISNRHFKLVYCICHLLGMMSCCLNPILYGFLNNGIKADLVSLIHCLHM
# Assay: Displacement of [125]PYY from human chimeric NPY Y5 receptor expressed in CHOK1 cells
# Assay type: cell-based
# Conditions: cho-k1
# Procedure, shortened: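 Binding to human chimeric Y5 receptor expressed in CHO-K1 cells; Ki values are the average of two determinations.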
row,Compound,pKi
1,CC(C)C(=O)N1CCC(N(C)C(=O)NC2CCN(c3cc(F)cc(F)c3)CC2)CC1,8.59
2,CN(C(=O)NC1CCN(c2cccc(Cl)c2)CC1)C1CCN(S(C)(=O)=O)CC1,7.89
3,CC(=O)N1CCC(N(C)C(=O)NC2CCN(c3cc(F)cc(F)c3)CC2)CC1,8.13
4,CN(C(=O)N[C@H]1CC[C@H](c2ccccc2)CC1)C1CCN(S(C)(=O)=O)CC1,7.28
5,CN(C(=O)NC1CCN(c2ccc(F)c(Cl)c2)CC1)C1CCN(S(C)(=O)=O)CC1,6.80
6,Cc1cccc(N2CCC(NC(=O)N(C)C3CCN(S(C)(=O)=O)CC3)CC2)c1,7.70
7,CN(C(=O)NC1CCN(c2cc(F)cc(F)c2)CC1)C1CCN(S(C)(=O)=O)CC1,8.49
8,CN(C(=O)NC1CCN(c2cccc(Br)c2)CC1)C1CCN(S(C)(=O)=O)CC1,8.06
9,CCCC(=O)N1CCC(N(C)C(=O)N[C@H]2CC[C@H](c3cc(F)cc(F)c3)CC2)CC1 (stereo in doubt; 21e),8.70
10,CCCS(=O)(=O)N1CCC(N(C)C(=O)NC2CCN(c3cc(F)cc(F)c3)CC2)CC1,8.47
11,CN(C(=O)N[C@H]1CC[C@H](c2cc(F)cc(F)c2)CC1)C1CCN(S(C)(=O)=O)CC1,8.92
12,Cc1ccccc1N1CCC(NC(=O)N(C)C2CCN(S(C)(=O)=O)CC2)CC1,7.28
13,CCS(=O)(=O)N1CCC(N(C)C(=O)N[C@H]2CC[C@H](c3cc(F)cc(F)c3)CC2)CC1,9.12
14,CC(C)S(=O)(=O)N1CCC(N(C)C(=O)NC2CCN(c3cc(F)cc(F)c3)CC2)CC1,8.49
15,CN(C(=O)NC1CCN(c2ccccc2)CC1)C1CCN(S(C)(=O)=O)CC1,6.52
16,CN(C(=O)NC1CCN(c2ccc(Cl)cc2)CC1)C1CCN(S(C)(=O)=O)CC1,6.89
17,CN(C(=O)NC1CCN(c2cccc(F)c2)CC1)C1CCN(S(C)(=O)=O)CC1,7.46
18,CN(C(=O)NC1CCN(c2cc(Cl)cc(Cl)c2)CC1)C1CCN(S(C)(=O)=O)CC1,8.96

row,Compound,pKi
1,CN(C(=O)NC1CCN(c2cccc(C#N)c2)CC1)C1CCN(S(C)(=O)=O)CC1,7.57
2,CN(C(=O)Nc1ccc(-c2cc(F)cc(F)c2)cc1)C1CCN(S(C)(=O)=O)CC1,9.40
3,CN(C(=O)NC1CCN(c2cccnc2)CC1)C1CCN(S(C)(=O)=O)CC1,6.39
4,CN(C(=O)NC1CCN(c2ccc(F)cc2)CC1)C1CCN(S(C)(=O)=O)CC1,6.10
5,CCC(=O)N1CCC(N(C)C(=O)NC2CCN(c3cc(F)cc(F)c3)CC2)CC1,8.20
6,CC(=O)N1CCC(N(C)C(=O)N[C@H]2CC[C@@H](c3ccccc3)CC2)CC1,< 6.00
7,CCS(=O)(=O)N1CCC(N(C)C(=O)NC2CCN(c3cc(F)cc(F)c3)CC2)CC1,8.55
8,CN(C(=O)NC1CCN(c2ccc(Cl)c(Cl)c2)CC1)C1CCN(S(C)(=O)=O)CC1,7.32
9,CCC(=O)N1CCC(N(C)C(=O)N[C@H]2CC[C@H](c3cc(F)cc(F)c3)CC2)CC1,8.82
10,COc1cccc(N2CCC(NC(=O)N(C)C3CCN(S(C)(=O)=O)CC3)CC2)c1,6.51
11,CCCC(=O)N1CCC(N(C)C(=O)NC2CCN(c3cc(F)cc(F)c3)CC2)CC1,8.23
12,CN(C(=O)NC1CCN(c2ccc(Br)cc2)CC1)C1CCN(S(C)(=O)=O)CC1,6.09
13,CCCC(=O)N1CCC(N(C)C(=O)N[C@H]2CC[C@H](c3cc(F)cc(F)c3)CC2)CC1 (stereo in doubt; 21h),8.62
14,CN(C(=O)N[C@H]1CC[C@@H](c2ccccc2)CC1)C1CCN(S(C)(=O)=O)CC1,6.30
15,CN(C(=O)NC1CCN(c2ccccc2F)CC1)C1CCN(S(C)(=O)=O)CC1,7.06
16,CN(C(=O)NC1CCN(c2ccc(F)c(F)c2)CC1)C1CCN(S(C)(=O)=O)CC1,6.51
17,CC(=O)c1cccc(N2CCC(NC(=O)N(C)C3CCN(S(C)(=O)=O)CC3)CC2)c1,6.79
18,CC(=O)N1CCC(N(C)C(=O)N[C@H]2CC[C@H](c3ccccc3)CC2)CC1,7.23
